We go through 13 compounds from ChEMBL document CHEMBL1811799, “Jatrophane diterpenes from Euphorbia esula as antiproliferative agents and potent chemosensitizers to overcome multidrug resistance” (J Nat Prod, 2011).

The test system of data set [1] is HeLa. Description: Antiproliferative activity against human HeLa cells assessed as growth inhibition at 10 ug/mL after 72 hrs by MTT assay. The format is functional. The conditions noted are these: read-out: GI. The method, boiled down: (§1)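 MTT assay on human HeLa, Ishikawa and MCF7 cells seeded at 5000/well and left to attach overnight. Medium was then replaced with medium containing test substances (DMSO stocks, final DMSO up to 0.3%). After 72 h, MTT was added for 4 h, formazan was dissolved in DMSO and absorbance read at 545 nm. Untreated cells served as negative control and cisplatin as positive control. Two plates were run, each with at least five parallel wells.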
A general note: Tetrazolium assays rely on reduction of a dye to a coloured formazan, in cell work by metabolically active cells.

In data set [2] the test system is Ishikawa. Description: Antiproliferative activity against human Ishikawa cells assessed as growth inhibition at 10 ug/mL after 72 hrs by MTT assay. The format is functional. The note with it: read-out: GI. The method in brief:
as §1

The subject of data set [3] is MCF7. Description: Antiproliferative activity against human MCF7 cells assessed as growth inhibition at 10 ug/mL after 72 hrs by MTT assay. The format is functional. The note with it: MCF7, 72 h, read-out: GI. The method in brief:
as §1

In data set [4] the test system is HeLa. Description: Antiproliferative activity against human HeLa cells assessed as growth inhibition at 30 ug/mL after 72 hrs by MTT assay. The format is functional. The conditions noted are these: read-out: GI. The method, boiled down:
as §1

The subject of data set [5] is Ishikawa. Description: Antiproliferative activity against human Ishikawa cells assessed as growth inhibition at 30 ug/mL after 72 hrs by MTT assay. The format is functional. The note with it: read-out: GI. The method, boiled down: as §1
Data set [6] concerns MCF7. The experiment in a line: Antiproliferative activity against human MCF7 cells assessed as growth inhibition at 30 ug/mL after 72 hrs by MTT assay. The format is functional. The note with it: MCF7, 72 h, read-out: GI. The method in brief: as §1
Data set [7] has as its target T1, ATP-dependent translocase ABCB1 (Homo sapiens, UniProt P08183). The experiment in a line: Inhibition of MDR1-mediated rhodamine 123 uptake expressed in mouse L5178Y cells transfected with pHa MDR1/A assessed as fluorescence activity ratio at 4 ug/mL by flow cytometry relative to untreated control. The format is cell-based. The method in brief:
(§2)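 Mouse L5178 lymphoma cells transfected with pHa MDR1/A retrovirus were kept under 60 ng/mL colchicine, alongside L5178Y parent cells, in McCoy's 5A medium with 10% horse serum. Cells at 2×10^6/mL in serum-free medium were preincubated with compound (4.0 or 40.0 μg/mL, in DMSO) for 10 min at room temperature. Rhodamine 123 was then added (5.2 μM final) for 20 min at 37 °C, and cells were washed and measured by flow cytometry. R compares treated versus untreated MDR cells relative to parental cells. Verapamil served as positive control.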
A general note: Flow cytometry measures light scatter and fluorescence of single cells or particles in a stream.

Data set [8] has as its target T1, ATP-dependent translocase ABCB1. Description: Inhibition of MDR1-mediated rhodamine 123 uptake expressed in mouse L5178Y cells transfected with pHa MDR1/A assessed as fluorescence activity ratio at 40 ug/mL by flow cytometry relative to untreated control. The format is cell-based. The method, boiled down: as §2

T1 sequence (P08183 whole entry): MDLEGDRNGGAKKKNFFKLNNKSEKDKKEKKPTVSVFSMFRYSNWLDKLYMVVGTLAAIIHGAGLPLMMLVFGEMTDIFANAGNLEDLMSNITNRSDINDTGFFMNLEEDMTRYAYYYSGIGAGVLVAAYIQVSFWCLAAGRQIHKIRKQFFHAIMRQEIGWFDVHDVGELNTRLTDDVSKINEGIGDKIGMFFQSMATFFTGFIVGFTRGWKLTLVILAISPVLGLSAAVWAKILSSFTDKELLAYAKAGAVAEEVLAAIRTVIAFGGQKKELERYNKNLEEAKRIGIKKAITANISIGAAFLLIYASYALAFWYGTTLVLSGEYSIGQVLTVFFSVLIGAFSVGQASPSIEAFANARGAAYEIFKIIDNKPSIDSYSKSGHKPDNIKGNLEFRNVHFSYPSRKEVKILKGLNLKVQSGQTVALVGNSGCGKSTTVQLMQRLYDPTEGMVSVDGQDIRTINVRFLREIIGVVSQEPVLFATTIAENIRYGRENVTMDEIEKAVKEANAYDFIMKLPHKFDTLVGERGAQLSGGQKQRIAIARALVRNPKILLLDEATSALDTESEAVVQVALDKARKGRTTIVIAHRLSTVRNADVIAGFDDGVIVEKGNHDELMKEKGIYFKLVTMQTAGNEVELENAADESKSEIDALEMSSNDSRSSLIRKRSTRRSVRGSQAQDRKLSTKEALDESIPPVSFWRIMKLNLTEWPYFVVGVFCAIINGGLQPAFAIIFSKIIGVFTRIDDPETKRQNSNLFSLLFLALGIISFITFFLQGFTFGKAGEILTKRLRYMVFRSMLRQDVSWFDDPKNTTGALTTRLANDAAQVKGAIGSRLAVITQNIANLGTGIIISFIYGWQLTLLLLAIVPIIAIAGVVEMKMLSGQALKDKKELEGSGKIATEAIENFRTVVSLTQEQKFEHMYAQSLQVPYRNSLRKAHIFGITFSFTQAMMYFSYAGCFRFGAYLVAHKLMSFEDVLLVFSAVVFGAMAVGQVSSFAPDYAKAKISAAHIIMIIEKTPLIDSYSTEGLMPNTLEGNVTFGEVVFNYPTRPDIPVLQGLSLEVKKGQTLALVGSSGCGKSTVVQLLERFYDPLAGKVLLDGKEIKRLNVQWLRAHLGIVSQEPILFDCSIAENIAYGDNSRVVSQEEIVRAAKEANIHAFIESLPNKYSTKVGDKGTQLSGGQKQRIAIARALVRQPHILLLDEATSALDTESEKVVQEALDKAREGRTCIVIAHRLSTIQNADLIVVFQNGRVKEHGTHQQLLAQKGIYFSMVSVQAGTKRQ

Turning to `C=C1[C@H](OC(C)=O)CC(=O)C(C)(C)/C=C/[C@@H](C)C(=O)[C@@]2(OC(C)=O)C[C@@](C)(OC(C)=O)[C@H](OC(C)=O)[C@@H]2[C@H]1OC(C)=O` [ESULATIN B], the inhibition of growth at 10 µg/mL with HeLa [1] was found to be 17.3%; in the data set with Ishikawa [2], 11.6%; in the data set on MCF7 [3] it was 29.9%. For the same compound, the values for the inhibition of growth at 30 µg/mL in the data set with HeLa [4], with Ishikawa [5] and in the data set with MCF7 [6] were 36.3%, 35% and 43.3%, respectively. Besides, the Ratio worked out at 2.6 in data set [7] and 7.8 in data set [8].

Take `C=C1[C@H](OC(=O)C(C)C)CC(=O)C(C)(C)/C=C/[C@@H](C)C(=O)[C@@]2(OC(C)=O)C[C@H](C)[C@H](OC(C)=O)[C@@H]2[C@H]1OC(C)=O`: the inhibition of growth at 10 µg/mL stood at 19.1% in the data set with HeLa [1], 18.4% in the data set with Ishikawa [2] and 46.8% with MCF7 [3]. The values for the inhibition of growth at 30 µg/mL in the data set with HeLa [4], with Ishikawa [5] and in the data set on MCF7 [6] were 64.5%, 98.4% and 81.4%, respectively. In addition, the figures for the Ratio in data set [7] and in data set [8] were 24.9 and 52.5, respectively.

As to `C=C1[C@H](OC(C)=O)C[C@@H](OC(=O)c2cccnc2)[C@](C)(OC(C)=O)C/C=C/[C@@H](C)C(=O)[C@@]2(OC(C)=O)C[C@@](C)(OC(=O)c3cccnc3)[C@H](OC(C)=O)[C@@H]2[C@H]1OC(C)=O` [EUPHOSALICIN], the values for the inhibition of growth at 10 µg/mL in the data set on HeLa [1], in the data set with Ishikawa [2] and in the data set with MCF7 [3] were 14.5%, 0.9% and 6.3%, respectively. Moreover, the inhibition of growth at 30 µg/mL with HeLa [4] amounted to 18.1%; with Ishikawa [5], 7.6%; in the data set with MCF7 [6], 20%. In addition, the Ratio is recorded as 1.9 in data set [7] and 12.3 in data set [8].

As for `C=C1[C@H](OC(C)=O)CC(=O)C(C)(C)/C=C/[C@@H](C)C(=O)[C@@]2(OC(C)=O)C[C@@](C)(OC(=O)c3ccccc3)[C@H](OC(C)=O)[C@@H]2[C@H]1OC(C)=O` [ESULATIN I], the inhibition of growth at 10 µg/mL was determined as 15.4% in the data set on HeLa [1], 8% in the data set with Ishikawa [2] and 12.7% in the data set on MCF7 [3]. Also, the inhibition of growth at 30 µg/mL came to 23.8% in the data set with HeLa [4], 29.4% in the data set with Ishikawa [5] and 60.1% in the data set on MCF7 [6]. Also, the Ratio was 3.9 in data set [7] and 19.9 in data set [8].

For the compound `C=C1[C@H](OC(C)=O)C[C@@H](OC(=O)c2cccnc2)C(C)(C)/C=C/[C@@H](C)C(=O)[C@@]2(OC(C)=O)C[C@@](C)(OC(=O)c3cccnc3)[C@H](OC(C)=O)[C@@H]2[C@H]1OC(C)=O` [ESULATIN K], the figures for the inhibition of growth at 10 µg/mL in the data set with HeLa [1], in the data set with Ishikawa [2] and with MCF7 [3] were 0.5%, 7.5% and 1.3%, respectively. Also, the values for the inhibition of growth at 30 µg/mL with HeLa [4], with Ishikawa [5] and with MCF7 [6] were 0.6%, 0.1% and 21.3%, respectively. Also, the Ratio in data set [7] came out at 7.2; in data set [8], 19.8.

Take `C=C1[C@H](OC(=O)C(C)C)[C@@H](OC(C)=O)[C@@H](OC(C)=O)C(C)(C)[C@@H]2O[C@](O)([C@H](C)[C@@H]2OC(C)=O)[C@@]2(OC(C)=O)C[C@@](C)(OC(C)=O)[C@H](OC(C)=O)[C@@H]2[C@H]1OC(C)=O`: the inhibition of growth at 10 µg/mL with HeLa [1] is 10.6%; with Ishikawa [2], 12%; in the data set with MCF7 [3] it was 9.8%. For the same compound, the inhibition of growth at 30 µg/mL came out at 17.8% in the data set on HeLa [4], 17.7% with Ishikawa [5] and 11.4% with MCF7 [6]. Further, the Ratio is listed as 1.4 in data set [7] and 1 in data set [8].

Consider `CC(=O)O[C@H]1[C@H]2OC(=O)CC[C@](O)([C@@H]1OC(=O)C(C)C)[C@H](OC(C)=O)[C@H]1[C@@H](OC(C)=O)[C@](C)(OC(C)=O)C[C@]1(OC(C)=O)C(=O)[C@H](C)[C@H]1O[C@@H]1C2(C)C`, for which the inhibition of growth at 10 µg/mL is 5.3% in the data set on HeLa [1], 31.5% in the data set on Ishikawa [2] and 24.8% in the data set with MCF7 [3]. The inhibition of growth at 30 µg/mL came out at 20.8% in the data set with HeLa [4], 33% in the data set with Ishikawa [5] and 29.2% in the data set with MCF7 [6]. In addition, the Ratio in data set [7] turned out to be 5.9; in data set [8] it was 17.5.

`C=C1[C@H](OC(C)=O)C[C@@H](OC(C)=O)C(C)(C)/C=C/[C@@H](C)C(=O)[C@@]2(OC(C)=O)C[C@@](C)(OC(C)=O)[C@H](OC(C)=O)[C@@H]2[C@H]1OC(C)=O` [ESULATIN D]: the inhibition of growth at 10 µg/mL was found to be 11.4% in the data set with HeLa [1], 29.4% in the data set with Ishikawa [2] and 9.5% with MCF7 [3]. For the same compound, the inhibition of growth at 30 µg/mL was determined as 26.7% with HeLa [4], 29.9% in the data set on Ishikawa [5] and 13.5% in the data set with MCF7 [6]. The Ratio in data set [7] is on record as 4.6; in data set [8], 15.2.

With `C=C1[C@H](OC(C)=O)C[C@@H](OC(=O)c2cccnc2)C(C)(C)/C=C/[C@@H](C)C(=O)[C@@]2(OC(C)=O)C[C@@](C)(OC(C)=O)[C@H](OC(C)=O)[C@@H]2[C@H]1OC(C)=O`, the inhibition of growth at 10 µg/mL with HeLa [1] worked out at 13.9%; with Ishikawa [2], 8.1%; in the data set with MCF7 [3] it was 20.3%. The inhibition of growth at 30 µg/mL with HeLa [4] turned out to be 17.9%; with Ishikawa [5], 13.9%; in the data set with MCF7 [6], 36.3%. Also, the Ratio in data set [7] is reported as 1.7; in data set [8], 2.3.

With `C=C1/C=C\C(=O)C(C)(C)/C=C/[C@@H](C)C(=O)[C@@]2(OC(C)=O)C[C@@](C)(OC(C)=O)[C@H](OC(C)=O)[C@@H]2[C@H]1OC(C)=O` [ESULATIN E], the inhibition of growth at 10 µg/mL in the data set with HeLa [1] worked out at 19.5%; with Ishikawa [2], 35.6%; with MCF7 [3], 30.4%. In addition, the inhibition of growth at 30 µg/mL amounted to 58.1% in the data set on HeLa [4], 54.1% in the data set with Ishikawa [5] and 61.4% with MCF7 [6].

For `C=C1[C@H](OC(=O)C(C)C)[C@@H](OC(C)=O)[C@@H](OC(C)=O)C(C)(C)/C=C/[C@@H](C)C(=O)[C@@]2(OC(C)=O)C[C@@](C)(OC(C)=O)[C@H](OC(C)=O)[C@@H]2[C@H]1OC(C)=O`, the figures for the inhibition of growth at 10 µg/mL in the data set on HeLa [1], in the data set with Ishikawa [2] and in the data set on MCF7 [3] were 2.9%, 21.4% and 8.7%, respectively. Also, the results for the inhibition of growth at 30 µg/mL in the data set with HeLa [4], in the data set with Ishikawa [5] and in the data set with MCF7 [6] were 10.9%, 17.1% and 23.3%, respectively. For the same compound, the Ratio in data set [7] came out at 5.5; in data set [8], 14.8.

Consider `C=C1[C@H](OC(=O)C(C)C)C[C@@H](OC(=O)c2cccnc2)C(C)(C)/C=C/[C@@H](C)C(=O)[C@@]2(OC(C)=O)C[C@H](C)[C@H](OC(C)=O)[C@@H]2[C@H]1OC(C)=O`, for which the inhibition of growth at 10 µg/mL was found to be 18.3% in the data set with HeLa [1], 5.9% in the data set with Ishikawa [2] and 18.5% in the data set on MCF7 [3]. In addition, the inhibition of growth at 30 µg/mL with HeLa [4] is 4.5%; in the data set with Ishikawa [5], 16.4%; with MCF7 [6], 14.4%. For the same compound, the values for the Ratio in data set [7] and in data set [8] were 16.6 and 119.9, respectively.

Take `C=C1[C@H](OC(=O)C(C)C)C[C@@H](OC(=O)c2cccnc2)C(C)(C)/C=C/[C@@H](C)C(=O)[C@@]2(OC(C)=O)C[C@@](C)(OC(C)=O)[C@H](OC(C)=O)[C@@H]2[C@H]1OC(C)=O`: the inhibition of growth at 10 µg/mL in the data set with HeLa [1] worked out at 6.4%; in the data set with Ishikawa [2], 17.5%; with MCF7 [3] it was 3.6%. Moreover, the figures for the inhibition of growth at 30 µg/mL with HeLa [4], with Ishikawa [5] and in the data set on MCF7 [6] were 1.1%, 26.6% and 16.7%, respectively. Further, the figures for the Ratio in data set [7] and in data set [8] were 23.8 and 36.4, respectively.
